Measurements reported in ChEMBL document CHEMBL1649062, “Integration of lead optimization with crystallography for a membrane-bound ion channel target: discovery of a new class of AMPA receptor positive allosteric modulators” (J Med Chem, 2011).
≈ marks a conversion by molar mass, not a printed value. Calls of active or inactive are those of the source.

Columns and labels:
[1] = Kinetic solubility of the compound in phosphate buffered saline of pH 7.4; type: physicochemical
How it was run: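 Kinetic solubility: 10 mM DMSO stock, 5 μL diluted to 100 μL with pH 7.4 phosphate-buffered saline, equilibrated 1 h at room temperature, filtered, filtrate quantified by calibrated flow-injection chemiluminescent nitrogen detection.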

[2] = Plasma protein binding in rat at 3 mg/kg, po; type: ADME, organism-based; parameters: dose 3 mg/kg, route oral; settings: read-out: PPB (converted)
[3] = Distribution coefficient, log D of the compound at pH 7.4; type: physicochemical; settings: octanol/water
[4] = Apparent permeability of the compound; type: ADME; settings: not told
How it was run: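 Artificial membrane permeability: donor holds 10 mM sample in pH 7.05 phosphate buffer with 0.5% hydroxypropylcyclodextrin. Membrane is 1.8% phosphatidylcholine and 1% cholesterol in decane. Donor and acceptor concentrations measured by LCMS after 3 h at room temperature; permeability expressed in nm/s.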

Glutamate receptor 2 [5] = biological target: T1, Glutamate receptor 2 (Homo sapiens, UniProt P42262); test: Allosteric modulation of human recombinant GluA2 receptor flip isoform expressed in HEK293 cells assessed as potentiation of glutamate-induced calcium influx by Fluo-4/FLIPR method relative to cyclothiazide; type: cell-based
T1 sequence (P42262 whole entry, canonical isoform): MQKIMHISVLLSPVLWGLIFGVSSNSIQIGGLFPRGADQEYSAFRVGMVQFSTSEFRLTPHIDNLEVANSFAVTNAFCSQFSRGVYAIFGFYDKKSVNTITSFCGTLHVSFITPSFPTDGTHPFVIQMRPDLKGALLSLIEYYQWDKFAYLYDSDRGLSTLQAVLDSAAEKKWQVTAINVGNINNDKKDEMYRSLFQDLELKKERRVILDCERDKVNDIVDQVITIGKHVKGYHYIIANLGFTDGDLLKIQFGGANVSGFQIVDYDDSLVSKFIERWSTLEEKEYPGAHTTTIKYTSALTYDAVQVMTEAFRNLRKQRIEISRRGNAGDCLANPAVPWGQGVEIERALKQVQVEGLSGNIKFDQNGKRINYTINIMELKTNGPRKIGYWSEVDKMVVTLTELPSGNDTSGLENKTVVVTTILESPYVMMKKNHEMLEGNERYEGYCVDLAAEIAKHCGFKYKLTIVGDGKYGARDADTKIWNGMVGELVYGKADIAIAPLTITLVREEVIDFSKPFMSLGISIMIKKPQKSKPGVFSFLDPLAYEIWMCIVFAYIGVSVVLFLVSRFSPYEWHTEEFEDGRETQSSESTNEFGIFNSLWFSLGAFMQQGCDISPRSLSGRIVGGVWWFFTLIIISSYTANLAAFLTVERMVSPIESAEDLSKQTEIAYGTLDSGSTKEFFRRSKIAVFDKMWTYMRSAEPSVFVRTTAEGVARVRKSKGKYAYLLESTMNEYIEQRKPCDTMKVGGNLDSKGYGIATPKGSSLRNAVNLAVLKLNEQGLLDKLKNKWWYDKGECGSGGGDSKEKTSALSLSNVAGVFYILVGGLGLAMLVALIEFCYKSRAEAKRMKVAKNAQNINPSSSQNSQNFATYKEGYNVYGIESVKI
How it was run: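 Stable GluA2 flip (unedited) cells seeded to confluence 2-3 days before assay; washed in HEPES buffer (145 NaCl, 5 KCl, 2 CaCl2, 1 MgCl2, 5.5 glucose, pH 7.3), loaded with 2 μM Fluo4-AM 60 min at room temperature. FLIPR dual addition: compound 5 min before 100 μM glutamate; fluorescence rise expressed against maximal cyclothiazide response, fitted pEC50 and Asym max; n ≥ 3.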

Cytochrome P450 3A4 = Cytochrome P450 3A4 (Homo sapiens, UniProt P08684); test: Inhibition of human CYP3A4 by fluorescence assay; type: ADME
Cytochrome P450 3A4, sequence (P08684 whole entry): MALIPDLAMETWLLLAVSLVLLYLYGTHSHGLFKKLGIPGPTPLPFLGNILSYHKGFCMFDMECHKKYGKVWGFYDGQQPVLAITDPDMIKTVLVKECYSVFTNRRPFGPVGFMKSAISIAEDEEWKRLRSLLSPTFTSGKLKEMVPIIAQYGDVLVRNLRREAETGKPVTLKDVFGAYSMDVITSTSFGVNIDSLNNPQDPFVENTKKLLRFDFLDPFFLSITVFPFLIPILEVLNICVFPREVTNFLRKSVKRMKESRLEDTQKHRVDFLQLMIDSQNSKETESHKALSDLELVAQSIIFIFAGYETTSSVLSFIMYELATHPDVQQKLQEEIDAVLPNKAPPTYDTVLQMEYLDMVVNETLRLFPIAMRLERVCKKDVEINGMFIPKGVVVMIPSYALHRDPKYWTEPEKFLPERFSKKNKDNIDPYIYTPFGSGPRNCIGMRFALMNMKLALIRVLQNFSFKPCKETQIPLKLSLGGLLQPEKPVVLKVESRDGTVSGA
How it was run: (§1)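 Recombinant human CYP bactosomes (0.1 mg/mL) in 50 mM potassium phosphate pH 7.4, preincubated 10 min at 37 °C with test compound (0.1-10 μM, 7 concentrations) and fluorogenic substrate. Substrates: ethoxyresorufin 0.5 μM (1A2), FCA 50 μM (2C9), BMC 10 μM (2C19), MMC 10 μM (2D6), DEF 1 μM or 7-BQ 25 μM (3A4). Reaction started with NADPH regenerating system; metabolite formation read over 10 min. IC50 from percent of control rate; miconazole control; triplicate.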

Brain [6] = test: Brain tissue binding in rat at 3 mg/kg, po; type: ADME, organism-based; parameters: dose 3 mg/kg, route oral; settings: in vivo
[7] = AUC (0 to t) in rat blood at 3 mg/kg, po; type: ADME, organism-based; parameters: dose 3 mg/kg, route oral; settings: whole blood
[8] = Cmax in rat blood at 3 mg/kg, po; type: ADME, organism-based; parameters: dose 3 mg/kg, route oral; settings: whole blood
[9] = Blood Clearance in rat at 3 mg/kg, po; type: ADME, organism-based; parameters: dose 3 mg/kg, route oral; settings: whole blood
How it was run: (§2)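 Rats dosed orally at 3 mg/kg; blood sampled via the hepatic portal vein and heart. Estimated clearance derived from in vivo hepatic extraction, taking rat liver blood flow as 85 (mL/min)/kg.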

Glutamate receptor 2 [10] = biological target: T1, Glutamate receptor 2; test: Allosteric modulation of human recombinant GluA2 receptor flip isoform expressed in HEK293 cells assessed as potentiation of glutamate-induced calcium influx by Fluo-4/FLIPR method; type: cell-based
How it was run: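 Stable GluA2 flip (unedited) cell line grown in DMEM/F12 with 10% FBS and seeded to confluence 2-3 days before use. Cells washed in HEPES buffer (pH 7.3) and loaded with 2 μM Fluo-4 AM for 60 min at room temperature. On FLIPR, compound was added 5 min before 100 μM glutamate. pEC50 and asymptotic maximum are relative to the maximal response to cyclothiazide, n ≥ 3.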

Cytochrome P450 2D6 = Cytochrome P450 2D6 (Homo sapiens, UniProt P10635); test: Inhibition of human CYP2D6 by fluorescence assay; type: ADME; how it was run: as §1
Cytochrome P450 2D6, sequence (P10635 whole entry): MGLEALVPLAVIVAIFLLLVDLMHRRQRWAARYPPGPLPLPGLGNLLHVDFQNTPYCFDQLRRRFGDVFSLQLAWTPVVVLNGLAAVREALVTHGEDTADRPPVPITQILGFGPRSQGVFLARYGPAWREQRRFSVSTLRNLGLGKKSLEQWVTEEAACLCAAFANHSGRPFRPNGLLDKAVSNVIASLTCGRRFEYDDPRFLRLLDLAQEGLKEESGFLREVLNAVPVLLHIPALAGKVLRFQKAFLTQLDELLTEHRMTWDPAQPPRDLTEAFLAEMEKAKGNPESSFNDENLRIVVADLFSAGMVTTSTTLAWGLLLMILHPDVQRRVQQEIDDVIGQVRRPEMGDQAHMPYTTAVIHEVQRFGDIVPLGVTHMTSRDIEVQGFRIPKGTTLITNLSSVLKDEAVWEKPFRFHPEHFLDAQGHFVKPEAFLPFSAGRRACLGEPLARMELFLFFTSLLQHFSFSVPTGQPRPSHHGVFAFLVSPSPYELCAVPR

Cytochrome P450 1A2 = biological target: T2, Cytochrome P450 1A2 (Homo sapiens, UniProt P05177); test: Inhibition of human CYP1A2 by fluorescence assay; type: ADME; how it was run: as §1
T2 sequence (P05177 whole entry): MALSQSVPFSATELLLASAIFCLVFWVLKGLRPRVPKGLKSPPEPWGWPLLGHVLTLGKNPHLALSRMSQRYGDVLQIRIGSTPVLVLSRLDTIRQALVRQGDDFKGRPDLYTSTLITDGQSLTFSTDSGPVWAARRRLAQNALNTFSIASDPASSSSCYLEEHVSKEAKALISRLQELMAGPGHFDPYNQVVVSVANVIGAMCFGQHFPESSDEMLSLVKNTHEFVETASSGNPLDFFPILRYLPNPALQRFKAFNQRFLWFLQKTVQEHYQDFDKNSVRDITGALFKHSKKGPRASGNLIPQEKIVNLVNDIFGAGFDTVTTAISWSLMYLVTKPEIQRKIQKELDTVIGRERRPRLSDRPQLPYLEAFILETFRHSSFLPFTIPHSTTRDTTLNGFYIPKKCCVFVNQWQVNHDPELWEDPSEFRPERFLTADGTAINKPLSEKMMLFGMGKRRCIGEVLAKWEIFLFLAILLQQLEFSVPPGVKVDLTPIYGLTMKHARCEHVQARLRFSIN

Cytochrome P450 2C19 = Cytochrome P450 2C19 (Homo sapiens, UniProt P33261); test: Inhibition of human CYP2C19 by fluorescence assay; type: ADME; how it was run: as §1
Cytochrome P450 2C19, sequence (P33261 whole entry): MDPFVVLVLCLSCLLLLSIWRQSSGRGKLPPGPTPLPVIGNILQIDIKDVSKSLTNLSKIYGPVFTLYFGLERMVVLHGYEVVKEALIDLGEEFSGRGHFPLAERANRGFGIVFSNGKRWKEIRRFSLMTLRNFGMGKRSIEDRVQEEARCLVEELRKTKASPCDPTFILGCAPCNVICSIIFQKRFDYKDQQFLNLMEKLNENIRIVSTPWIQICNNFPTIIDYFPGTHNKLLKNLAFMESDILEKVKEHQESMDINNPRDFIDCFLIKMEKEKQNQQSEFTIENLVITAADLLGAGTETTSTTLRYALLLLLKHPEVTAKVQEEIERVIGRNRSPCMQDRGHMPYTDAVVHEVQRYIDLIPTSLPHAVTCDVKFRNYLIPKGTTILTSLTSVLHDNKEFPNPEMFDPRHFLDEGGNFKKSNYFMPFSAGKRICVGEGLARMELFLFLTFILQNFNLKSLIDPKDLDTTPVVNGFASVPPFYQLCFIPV

Cytochrome P450 2C9 = Cytochrome P450 2C9 (Homo sapiens, UniProt P11712); test: Inhibition of human CYP2C9 by fluorescence assay; type: ADME; how it was run: as §1
Cytochrome P450 2C9, sequence (P11712 whole entry): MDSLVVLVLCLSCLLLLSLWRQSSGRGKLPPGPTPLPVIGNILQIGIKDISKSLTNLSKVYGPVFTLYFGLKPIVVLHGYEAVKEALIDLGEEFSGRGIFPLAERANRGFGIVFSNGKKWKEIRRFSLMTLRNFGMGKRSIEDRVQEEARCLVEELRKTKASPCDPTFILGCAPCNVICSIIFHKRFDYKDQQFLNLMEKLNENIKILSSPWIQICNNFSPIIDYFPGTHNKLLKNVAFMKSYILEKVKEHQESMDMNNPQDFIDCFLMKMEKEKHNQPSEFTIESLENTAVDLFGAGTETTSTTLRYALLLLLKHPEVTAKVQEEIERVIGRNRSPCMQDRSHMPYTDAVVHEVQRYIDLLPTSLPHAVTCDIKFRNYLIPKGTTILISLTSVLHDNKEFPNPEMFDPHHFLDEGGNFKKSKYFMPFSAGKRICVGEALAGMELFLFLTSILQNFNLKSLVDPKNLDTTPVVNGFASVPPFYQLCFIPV

Rattus norvegicus [11] = test: Neurotoxicity in Lister Hooded rat assessed proconvulsant effect at 150 mg/kg, ip by MEST test; type: toxicity, organism-based; parameters: dose 150 mg/kg, route intraperitoneal; settings: in vivo
How it was run: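 Male Lister Hooded rats pretreated with compound, saline vehicle or picrotoxin 30 min before corneal electroshock (CC50 about 60–70 mA, 0.1 ms); tonic and tonic-clonic seizure threshold scored; brain concentrations taken from satellite rats sampled right after testing.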

Brain [12] = test: Drug level in Lister Hooded rat assessed per gram of tissue at 3 mg/kg, ip; type: ADME, organism-based; parameters: dose 3 mg/kg, route intraperitoneal; settings: in vivo
How it was run: (§3)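 Male Lister Hooded rats (n = 9-12/group) tested for reversal of a 24 h delay-induced deficit in novel object recognition. Significant doses flagged. Brain concentrations measured in the study animals at the end of the test.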

Brain [13] = test: Drug level in Lister Hooded rat assessed per gram of tissue at 10 mg/kg, ip; type: ADME, organism-based; parameters: dose 10 mg/kg, route intraperitoneal; settings: in vivo; how it was run: as §3
Brain [14] = test: Drug level in Lister Hooded rat assessed per gram of tissue at 1 mg/kg, ip; type: ADME, organism-based; parameters: dose 1 mg/kg, route intraperitoneal; settings: in vivo; how it was run: as §3
Rattus norvegicus [15] = test: Cognitive enhancing effect in Wistar rat assessed as reversal of scopolamine-induced amnesic deficit at 10 to 30 mg/kg, ip by passive avoidance test
Brain [16] = test: Drug level in Lister Hooded rat assessed per gram of tissue at 150 mg/kg, ip; type: ADME, organism-based; parameters: dose 150 mg/kg, route intraperitoneal; settings: in vivo
How it was run: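 Male Lister Hooded rats pretreated 30 min before the maximal electroshock threshold test with compound or saline vehicle; picrotoxin served as positive control. Corneal current applied, CC50 about 60-70 mA, 0.1 ms. Brain levels measured in satellite rats sampled immediately after testing.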

in vivo = settings: rat, brain and blood, po, 3 mg/kg
[17] = Distribution coefficient, log D of the compound; type: physicochemical; settings: octanol/water
[18] = AUC ( 0 to t) in rat at 3 mg/kg, po; type: ADME, organism-based, Plasma; parameters: dose 3 mg/kg, route oral; settings: plasma
[19] = Inhibition of human CYP450 by fluorescence assay; type: ADME
How it was run: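 Recombinant human CYP1A2, 2C9, 2C19, 2D6 and 3A4 bactosomes (0.1 mg/mL protein) preincubated 10 min at 37 °C in 50 mM potassium phosphate pH 7.4 with test compound (0.1–10 μM, methanol 3–4.5% final) and fluorogenic probe: ethoxyresorufin 0.5 μM (1A2), FCA 50 μM (2C9), BMC 10 μM (2C19), MMC 10 μM (2D6), DEF 1 μM or 7-BQ 25 μM (3A4). NADPH-regenerating system added; fluorescent metabolite read 10 min; rate as % control; IC50 fitted; triplicate.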

[20] = Clearance in rat at 3 mg/kg, po; type: ADME, organism-based; parameters: dose 3 mg/kg, route oral; settings: in vivo; how it was run: as §2
[21] = Cmax in rat at 3 mg/kg, po; type: ADME, organism-based; parameters: dose 3 mg/kg, route oral; settings: in vivo

Row | SMILES | solubility kinetic [1] [µg/mL] | fraction unbound [2] | logD [3] | Papp [4] [×10⁻⁶ cm/s] | Activity (Glutamate receptor 2 [5]) [%] | IC50 (Cytochrome P450 3A4) [µM] | Brain tissue binding (% bound) (Brain [6]) [%] | AUC(0-t) [7] [ng·h/mL] | Cmax [8] [ng/mL] | CL/F [9] [mL/min/kg] | EC50 (Glutamate receptor 2 [10]) [µM] | IC50 (Cytochrome P450 2D6) [µM] | IC50 (Cytochrome P450 1A2) [µM] | IC50 (Cytochrome P450 2C19) [µM] | IC50 (Cytochrome P450 2C9) [µM] | Activity (Rattus norvegicus [11]) | Drug uptake (Brain [16]) [ng/g] | also measured
1 | O=C(c1ccc(-n2nc(C(F)(F)F)c3c2COCC3)cc1)N1CCCC1 | 104 (≈ 285 µM) | 0.067 | 2.6 | 49 | 75 | > 10 | 95.5 | 733 | 225 | 13 | 100 | > 10 | > 10 | > 10 | > 10 |  |  | 
2 | O=C(c1ccc(-n2nc(C(F)(F)F)c3c2CCOC3)cc1)N1CCCC1 | 192 (≈ 526 µM) | 0.137 | 2.4 | 49.5 | 81 | > 10 | 88.4 | 1330 | 551 | 6 | > 20 | > 10 | > 10 | > 10 | > 10 | Non-toxic | 22525 | Drug uptake (Brain [12]): 983 ng/g; Drug uptake (Brain [13]): 2609 ng/g; Drug uptake (Brain [14]): 228 ng/g; Activity (Rattus norvegicus [15]): Active
3 | O=C1CCCN1Cc1ccc(-n2nc(C(F)(F)F)c3c2CCOC3)cc1 | 215 (≈ 588 µM) | 0.16 | 2.4 | 47 | 138 | > 8 | 87.9 | 972 | 808 | 41 | 10 | > 8 | > 8 | > 8 | > 8 |  |  | 
4 | CS(=O)(=O)NCc1ccc(-n2nc(C(F)(F)F)c3c2CCCC3)cc1 | 103 (≈ 276 µM) | 0.021 |  | 33.5 | 112 |  | 99.2 |  |  |  | 7.94 |  |  |  |  | Non-toxic | 5074 | Kp (in vivo): 1.6; logD [17]: 2.5; AUC(0-t) [18]: 416 ng·h/mL; IC50 [19]: > 10 µM; CL/F [20]: 43 mL/min/kg; Cmax [21]: 197 ng/mL
